Test results from EPA's CvTdb concentration-time database.

Assays:
[1] = tested on: Rat; experiment: concentration in liver after dosing; conditions: dosed: Potassium Perfluorobutane Sulfonate, 20 mg/kg, oral
[2] = tested on: Rat; experiment: concentration in kidney after dosing; conditions: dosed: Potassium Perfluorobutane Sulfonate, 20 mg/kg, oral
[3] = tested on: Rat; experiment: concentration in brain after dosing; conditions: dosed: Potassium Perfluorobutane Sulfonate, 20 mg/kg, oral
[4] = tested on: Rat; experiment: concentration in liver after dosing; conditions: 1 h; dosed: Potassium Perfluorobutane Sulfonate; 20 mg/kg; oral; Male; Harlan Sprague Dawley
[5] = tested on: Rat; experiment: concentration in plasma after dosing; conditions: dosed: Potassium Perfluorobutane Sulfonate
[6] = tested on: rat; experiment: amount in urine after dosing (umol)
[7] = tested on: human; experiment: amount in urine after dosing (umol)
Procedure, shortened: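 A PubMed search, classifier screening and manual review identified published in vivo toxicokinetic studies, which together with two structured collections supplied concentration-versus-time and amount-versus-time points. Points were mostly digitised from plot screenshots with WebPlotDigitizer, otherwise copied from tables. Dose, route, subject details and medium were hand-curated from each paper, and sampling and analytical methods are those of the sources, often unreported.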

O=S(=O)([O-])C(F)(F)C(F)(F)C(F)(F)C(F)(F)F.[K+] [Potassium Perfluorobutane Sulfonate]
Conditions	concentration in brain, [3] [ng/g]	concentration in kidney, [2] [ng/g]	concentration in liver, [1] [ng/g]
0.5 h, Female, Harlan Sprague Dawley	538	30100	29500
0.5 h, Male, Harlan Sprague Dawley	590	19000	61000
0.5 h, Male, Harlan Sprague Dawley - this seems too small	725	19900	95200
1 h, Female, Harlan Sprague Dawley	–	17600	42000
1 h, Male, Harlan Sprague Dawley	1120	14900	75600
3 h, Female, Harlan Sprague Dawley	–	10900	5790
3 h, Male, Harlan Sprague Dawley	769	19700	87000
6 h, Female, Harlan Sprague Dawley	–	1290	910
6 h, Male, Harlan Sprague Dawley	562	15200	51600
12 h, Male, Harlan Sprague Dawley	–	1960	7420

Conditions	concentration in liver [ng/g]
[4]	110000

concentration in plasma [ng/mL], [5]
Conditions	4 mg/kg	20 mg/kg
0.25 h, iv, Male, F344	28000	–
0.25 h, oral, Male, Harlan Sprague Dawley	4690	28700
0.5 h, iv, Female, Harlan Sprague-Dawley	11100	–
0.5 h, iv, Male, F344	23800	–
0.5 h, oral, Male, Harlan Sprague Dawley	9170	–
0.75 h, iv, Female, Harlan Sprague-Dawley	7790	–
0.75 h, iv, Male, F344	23800	–
0.75 h, oral, Male, Harlan Sprague Dawley	9060	49600
1 h, iv, Female, Harlan Sprague-Dawley	4090	–
1 h, iv, Male, F344	22000	–
1 h, oral, Male, Harlan Sprague Dawley	12900	–
1.5 h, iv, Male, F344	18500	–
1.5 h, oral, Male, Harlan Sprague Dawley	12100	63600
3 h, iv, Male, F344	10500	–
3 h, oral, Male, Harlan Sprague Dawley	15300	–
5 min, iv, Male, F344	33300	–
5 min, oral, Male, Harlan Sprague Dawley	537	653
6 h, iv, Male, F344	6690	–
6 h, oral, Male, Harlan Sprague Dawley	12500	–
9 h, oral, Male, Harlan Sprague Dawley	8100	15100
12 h, iv, Male, F344	1600	–
12 h, oral, Male, Harlan Sprague Dawley	9160	–
24 h, iv, Male, F344	232	–
24 h, oral, Male, Harlan Sprague Dawley	47.1	364
48 h, oral, Male, Harlan Sprague Dawley	–	42.6

CO [methanol]
[6], dosed: methanol, 100 mg/kg, iv, male, CDF(F344)/CrlBR
Conditions	amount in urine
0.9577 h	2.05
2.957 h	4.06
5.924 h	5.16
9.972 h	5.6
11.92 h	5.58
14.94 h	5.56

CC(C)(C)O [tert-butyl alcohol]
[6], inhalation, duration: 4 hr, F344 (Harlan Winkelmann)
Conditions	amount in urine
5.904 h, dosed: methyl tert-butyl ether, 38.7 ppm	0.773
5.97 h, dosed: ethyl tert-butyl ether, 40.6 ppm	0.601
11.88 h, dosed: methyl tert-butyl ether, 38.7 ppm	0.347
11.92 h, dosed: ethyl tert-butyl ether, 40.6 ppm	0.254
11.96 h, dosed: methyl tert-butyl ether, 4.5 ppm	0.24
17.95 h, dosed: methyl tert-butyl ether, 4.5 ppm	0.076
17.97 h, dosed: methyl tert-butyl ether, 38.7 ppm	0.126
17.99 h, dosed: ethyl tert-butyl ether, 40.6 ppm	0.187
23.91 h, dosed: methyl tert-butyl ether, 4.5 ppm	0.0671
23.93 h, dosed: methyl tert-butyl ether, 38.7 ppm	0.0789
23.94 h, dosed: ethyl tert-butyl ether, 40.6 ppm	0.0668
29.91 h, dosed: methyl tert-butyl ether, 38.7 ppm	0.0315
29.93 h, dosed: ethyl tert-butyl ether, 40.6 ppm	0.0668
29.96 h, dosed: methyl tert-butyl ether, 4.5 ppm	0.083

amount in urine, [7], inhalation, duration: 4 hr
Conditions	dosed: ethyl tert-butyl ether	dosed: methyl tert-butyl ether
0 h, 4.5 ppm	–	0.221
0 h, 40.6 ppm	2.39	–
0.1079 h, 38.7 ppm	–	6.16
2 s, 4.5 ppm	0.655	–
5.895 h, 40.6 ppm	5.98	–
5.968 h, 4.5 ppm	1.15	–
6.052 h, 4.5 ppm	–	0.993
6.07 h, 38.7 ppm	–	7.53
11.89 h, 40.6 ppm	5.18	–
11.9 h, 4.5 ppm	–	0.993
11.92 h, 38.7 ppm	–	6.16
12.14 h, 4.5 ppm	0.764	–
17.89 h, 40.6 ppm	3.59	–
18.05 h, 4.5 ppm	0.545	0.221
18.09 h, 38.7 ppm	–	4.11
23.89 h, 40.6 ppm	1.59	–
23.9 h, 4.5 ppm	–	0.221
23.95 h, 38.7 ppm	–	2.74
24.02 h, 4.5 ppm	0.545	–
29.89 h, 40.6 ppm	1.39	–
30.05 h, 4.5 ppm	–	0.221
30.12 h, 38.7 ppm	–	4.11
30.19 h, 4.5 ppm	0.273	–
35.9 h, 4.5 ppm	–	0.11
35.97 h, 38.7 ppm	–	2.74
36.11 h, 40.6 ppm	0.598	–
42.11 h, 40.6 ppm	0.598	–
42.14 h, 38.7 ppm	–	0.685
48.11 h, 40.6 ppm	0.797	–
48.29 h, 4.5 ppm	0.0545	–
54.17 h, 38.7 ppm	–	0.685
71.95 h, 38.7 ppm	–	0.685
72.05 h, 40.6 ppm	0.199	–

[7], dosed: methyl tert-butyl ether, oral
Conditions	amount in urine
0 h, 5 mg	0.0137
5.859 h, 15 mg	0.646
6.163 h, 5 mg	0.274
12.01 h, 5 mg	0.233
12.04 h, 15 mg	0.568
17.9 h, 15 mg	0.329
18.18 h, 5 mg	0.123
24.08 h, 15 mg	0.292
24.24 h, 5 mg	0.0548
29.94 h, 15 mg	0.214
30.19 h, 5 mg	0.0685
36.12 h, 15 mg	0.136
36.25 h, 5 mg	0.0548
41.98 h, 15 mg	0.138
42.1 h, 5 mg	0.0137
48.05 h, 15 mg	0.101
54.02 h, 15 mg	0.143
